Assay results from ChEMBL document CHEMBL3596125, “Discovery of substituted 1,4-dihydroquinolines as novel promising class of P-glycoprotein inhibitors: First structure-activity relationships and bioanalytical studies” (Bioorg Med Chem Lett, 2015).

What was measured:
Homo sapiens [1] = species on record: Homo sapiens; test: Inhibition of human P-gp expressed in mouse T-cell lymphoma assessed as ratio of rhodamine 123 uptake in P-gp expressing cells to rhodamine 123 uptake in non P-gp expressing cells at 1 uM by flow cytometric analysis relative to control; type: cell-based
Outline: (§1)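 Rhodamine 123 uptake is read by flow cytometry in the parental mouse T-lymphoma line and in the colchicine-selected subline expressing human P-gp, with or without inhibitor. Fluorescence in each line is first normalized to the untreated control of that line. The FAR value is then calculated as subline fluorescence divided by parental-line fluorescence.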

Homo sapiens [2] = species on record: Homo sapiens; test: Inhibition of human P-gp expressed in mouse T-cell lymphoma assessed as ratio of rhodamine 123 uptake in P-gp expressing cells to rhodamine 123 uptake in non P-gp expressing cells at 10 uM by flow cytometric analysis relative to control; type: cell-based; outline: as §1
[3] = Cytotoxicity against mouse T-cell lymphoma assessed as reduction of cell viability after 24 hrs by MTT assay
Outline: (§2)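 MTT viability assay, with formazan formation by mitochondrial dehydrogenases as the read-out. Cells are the parental mouse T-lymphoma line or its retrovirally transfected subline expressing human P-gp, which is kept under colchicine. Cells are incubated with varying concentrations of compound for 24 or 48 h. IC50 is derived from the reduction in viability.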

[4] = Cytotoxicity against mouse T-cell lymphoma assessed as reduction of cell viability after 48 hrs by MTT assay; outline: as §2
[5] = Cytotoxicity against mouse T-cell lymphoma expressing human P-gp assessed as reduction of cell viability after 24 hrs by MTT assay; type: ADME; outline: as §2
[6] = Cytotoxicity against mouse T-cell lymphoma expressing human P-gp assessed as reduction of cell viability after 48 hrs by MTT assay; type: ADME; outline: as §2
Homo sapiens [7] = species on record: Homo sapiens; test: Activity at human P-gp expressed in mouse T-cell lymphoma assessed as fluorescence ratio at 50 uM by flow cytometric analysis
Outline: (§3)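 Cells are the parental mouse T-lymphoma line and its subline transfected retrovirally with human P-gp, which is maintained under colchicine selection. The fluorescent test compound is added at 50 or 100 µM. Intrinsic compound fluorescence taken up by the cells is read by flow cytometry. The ratio relates the uptake in the P-gp-expressing subline to that in the parental line. Values are means of three determinations.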

[8] = Cellular uptake in mouse T-cell lymphoma assessed as fluorescence ratio at 50 uM by flow cytometric analysis; type: ADME; conditions: in vitro; outline: as §3
Homo sapiens [9] = species on record: Homo sapiens; test: Activity at human P-gp expressed in mouse T-cell lymphoma assessed as fluorescence ratio at 100 uM by flow cytometric analysis; outline: as §3
[10] = Cellular uptake in mouse T-cell lymphoma assessed as fluorescence ratio at 100 uM by flow cytometric analysis; type: ADME; conditions: in vitro; outline: as §3

| Ratio (Homo sapiens [7]) | Ratio [8] | Ratio (Homo sapiens [9]) | Ratio [10] | Compound | Ratio (Homo sapiens [1]) | Ratio (Homo sapiens [2]) | IC50 [3] | IC50 [4] | IC50 [5] | IC50 [6] |
| --- | --- | --- | --- | --- | --- | --- | --- | --- | --- | --- |
| 1.06 | 1.06 | 1.07 | 1.07 | CCOC(=O)C1=CN(Cc2ccccc2)c2ccccc2C1c1ccc(OC)c(OC)c1 (stereo unspecified) | 3.42 | 12.8 | > 160 µM | > 160 µM | > 160 µM | > 160 µM |
| – | – | – | – | CCOC(=O)C1=CN(Cc2ccc(OC)cc2)c2ccccc2C1c1cccc(OC)c1 (stereo unspecified) | 2.03 | 10.3 | – | – | – | – |
| – | – | – | – | CCOC(=O)C1=CN(Cc2cccc(OC)c2)c2ccccc2C1c1ccc(OC)cc1 (stereo unspecified) | 2.23 | 9.95 | – | – | – | – |
| – | – | – | – | COc1ccc(CCN(C)CCCC(C#N)(c2ccc(OC)c(OC)c2)C(C)C)cc1OC (stereo unspecified) | 1.46 | 4.98 | – | – | – | – |
| – | – | – | – | CCOC(=O)C1=CN(Cc2cccc(OC)c2)c2ccccc2C1c1cccc(OC)c1 (stereo unspecified) | 2.26 | 9.68 | – | – | – | – |
| – | – | – | – | CCOC(=O)C1=CN(Cc2ccc(OC)cc2)c2ccccc2C1c1ccc(OC)cc1 (stereo unspecified) | 2.55 | 12.4 | – | – | – | – |
| 1.03 | 1.03 | 0.99 | 0.99 | CCOC(=O)C1=CN(Cc2ccccc2)c2ccccc2C1c1cccc(OC)c1 (stereo unspecified) | 1.55 | 7.43 | > 160 µM | > 160 µM | > 160 µM | > 160 µM |
| – | – | – | – | CCOC(=O)C1=CN(Cc2ccccc2)c2ccccc2C1c1ccccc1 (stereo unspecified) | 0.79 | 2.86 | – | – | – | – |
| – | – | – | – | CCOC(=O)C1=CN(Cc2ccccc2)c2ccccc2C1c1cc(OC)cc(OC)c1 (stereo unspecified) | 2.96 | 10.5 | – | – | – | – |
| – | – | – | – | CCOC(=O)C1=CN(Cc2ccccc2)c2ccccc2C1c1ccc(OC)cc1 (stereo unspecified) | 1.27 | 5.52 | – | – | – | – |
